Reference: ChEMBL document CHEMBL1153743, “Pyrrolidinones from the ascomycete fungus Albonectria rigidiuscula” (J Nat Prod, 2009)
pIC50: −log10 of the molar value. Active and inactive are the calls of the source. The calls are words filed in the database; no cut-off is given here.

Legend:
Format in all cases: functional, cell-based
MCF7 [1] = experiment: Cytotoxicity against human MCF7 cells at 120 uM after 48 hrs by MTT assay
HeLa [2] = experiment: Cytotoxicity against human HeLa cells after 48 hrs by MTT assay
Outline: (§1)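 HeLa cells seeded at 10^4 per well and left to attach overnight. Cells were exposed for 4 h at 37 °C and 5% CO2 to serial dilutions or a single 120 µM level, made from 10 mg/mL DMSO stocks, or to 0.2% DMSO medium. They then grew 48 h in fresh DMEM. MTT (0.5 mg/mL) was added for 3 h in the dark, formazan was dissolved in DMSO, and A540 was read. Run in triplicate; IC50 reported.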

MCF7 [3] = experiment: Cytotoxicity against human MCF7 cells after 48 hrs by MTT assay; settings: MCF7, 48 h
HeLa [4] = experiment: Cytotoxicity against human HeLa cells at 120 uM after 48 hrs by MTT assay; outline: as §1

Row | Compound | Activity (MCF7 [1]) | pIC50 (HeLa [2]) | pIC50 (MCF7 [3]) | Activity (HeLa [4])
1 | CN1C(=O)[C@@](C)(O)[C@@H](O)[C@@H]1Cc1ccc2c(c1)CC(C(C)(C)O)O2 (stereo partly drawn) | inactive | < 3.92 | < 3.92 | inactive
2 | CN1C(=O)[C@@](C)(O)C(=O)[C@@H]1Cc1ccc2c(c1)CC(C(C)(C)O)O2 (stereo partly drawn) | inactive | < 3.92 | < 3.92 | inactive
3 | CN1C(=O)[C@@](C)(O)C(=O)[C@@H]1Cc1ccc(O)cc1 | – | 4.32 | 4.00 | –
4 | O=c1[nH]cc(F)c(=O)[nH]1 [FLUOROURACIL] | – | 5.00 | – | –
5 | CN1C(=O)[C@@](C)(O)[C@@H](O)[C@@H]1Cc1ccc(O)cc1 | – | 4.02 | 4.02 | –
